Experimental data: PMC10187107 (Journal of Enzyme Inhibition and Medicinal Chemistry, 2023)
Values joined by “and” are separate entries in the source; they are usually repeats but may differ in a detail not shown here. Identical values can stand only once.

Tests used:
human KGN cells = experiment: P4 output in human KGN cells under basal and FSK-stimulated conditions; format: cell-based; conditions: basal condition, 24 h
Procedure, shortened: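 KGN human granulosa-like cells grown in DMEM/F12 with 10% FBS and 1% antibiotics at 37 °C, 5% CO2. Seeded at 1 × 10^6 cells/well and treated for 24 h with 0, 10, 20 or 40 µM test compound, either without forskolin (basal) or with 10 µM forskolin. P4 in the medium was quantified by HPLC-MS/MS. n = 4; one-way ANOVA with Dunnett's test vs control.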

h3β-HSD2 = biological target: T1, h3β-HSD2 (Homo sapiens, UniProt P26439); experiment: h3β-HSD2 activity, conversion of P5 to P4 in KGN cell homogenate; format: biochemical; conditions: for Residual h3β-HSD2 activity: 100 µM chemical, relative to DMSO control; for IC50: IC50, human 3β-HSD2, KGN cell homogenate, 0.2 µM P5, 0.2 mM NAD+, 30 min; for Mode action: human 3β-HSD2, vs. P5, mixed model and Lineweaver-Burk plot
T1 sequence (P26439 1-372): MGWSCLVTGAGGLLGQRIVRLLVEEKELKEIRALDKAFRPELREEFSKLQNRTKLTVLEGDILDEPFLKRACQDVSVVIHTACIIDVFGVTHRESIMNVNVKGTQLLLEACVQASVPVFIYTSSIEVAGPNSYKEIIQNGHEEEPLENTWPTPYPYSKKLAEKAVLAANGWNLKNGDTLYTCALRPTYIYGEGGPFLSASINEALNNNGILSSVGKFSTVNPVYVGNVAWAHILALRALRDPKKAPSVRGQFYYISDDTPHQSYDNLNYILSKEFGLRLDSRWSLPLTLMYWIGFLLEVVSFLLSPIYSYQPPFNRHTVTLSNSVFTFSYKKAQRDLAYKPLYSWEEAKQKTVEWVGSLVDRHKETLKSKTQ

[1] = cited from earlier work
r3β-HSD1 = biological target: T2, r3β-HSD1 (Rattus norvegicus, UniProt P22071); experiment: r3β-HSD1 activity, conversion of P5 to P4 in rat testicular microsome; format: biochemical; conditions: for Residual r3β-HSD1 activity: 100 µM chemical, relative to DMSO control; for IC50: IC50, rat 3β-HSD1, testicular microsome, 0.2 µM P5, 0.2 mM NAD+, 30 min; for increase of inhibitory effect relative to CUR: r3β-HSD1; for Mode action: rat 3β-HSD1, vs. P5, mixed model and Lineweaver-Burk plot
T2 sequence (P22071 1-373): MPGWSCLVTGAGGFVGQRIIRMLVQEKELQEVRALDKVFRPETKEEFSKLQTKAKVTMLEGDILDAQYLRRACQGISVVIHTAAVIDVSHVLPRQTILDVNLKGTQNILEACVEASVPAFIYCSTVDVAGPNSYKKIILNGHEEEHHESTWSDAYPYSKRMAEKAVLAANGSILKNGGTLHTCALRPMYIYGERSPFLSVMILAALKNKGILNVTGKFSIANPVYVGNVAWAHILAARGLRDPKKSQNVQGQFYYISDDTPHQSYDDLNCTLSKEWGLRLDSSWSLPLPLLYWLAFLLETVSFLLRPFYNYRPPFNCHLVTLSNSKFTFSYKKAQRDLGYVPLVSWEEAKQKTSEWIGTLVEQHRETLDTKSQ
Procedure, shortened: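 Testes came from 90-day male Sprague-Dawley rats. Microsomes were isolated from homogenate in 0.25 M sucrose PBS (pH 7.2) by spins at 700, 14,500 and twice 105,000 ×g. Reactions used 5 µg microsomal protein, 0.2 µM P5 and 0.2 mM NAD+ in PBS for 30 min. […] P4 by HPLC-MS/MS with T-d5 internal standard; n = 4.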

human 11β-HSD1 = conditions: cited from earlier work
[2] = ref GuideChem; cited from earlier work
human 11β-HSD2 = conditions: cited from earlier work
human 17β-HSD3 = conditions: cited from earlier work

| SMILES | lowest concentration that markedly decreased basal P4 output (human KGN cells) | Ki (h3β-HSD2) | Residual h3β-HSD2 activity (h3β-HSD2) | IC50 (h3β-HSD2) | Mode action (h3β-HSD2) | half-lives [1] | Ki (r3β-HSD1) | Residual r3β-HSD1 activity (r3β-HSD1) | IC50 (r3β-HSD1) | increase of inhibitory effect relative to CUR (r3β-HSD1) | Mode action (r3β-HSD1) | IC50 (human 11β-HSD1) | clearance from the body [1] | LogP [2] | IC50 (human 11β-HSD2) | IC50 (human 17β-HSD3) | higher potency to inhibit r3β-HSD1 than h3β-HSD2 (r3β-HSD1; r3β-HSD1 vs h3β-HSD2) | Km (h3β-HSD2; read-out: apparent Km, substrate P5, h3β-HSD2, Michaelis-Menten kinetics) | Km (r3β-HSD1; read-out: apparent Km, substrate P5, r3β-HSD1, Michaelis-Menten kinetics) |
| --- | --- | --- | --- | --- | --- | --- | --- | --- | --- | --- | --- | --- | --- | --- | --- | --- | --- | --- | --- |
| O=C(/C=C/c1ccc(O)cc1)CC(=O)/C=C/c1ccc(O)cc1 [BDMC, bisdemethoxycurcumin] | 10 µM | 1.12 µM | < 25 % of the control | 1.68 ± 0.39 µM | Competitive | 2 to 4 h | 1.56 µM | < 20 % of the control | 1.22 ± 0.31 µM | 2 fold | Mixed |  |  |  |  |  |  |  |  |
| COc1cc(/C=C/C(=O)CC(=O)/C=C/c2ccc(O)c(OC)c2)ccc1O [CUR, curcumin] | 20 µM |  | < 25 % of the control |  | Mixed |  | 4.21 µM | < 20 % of the control | 4.06 ± 1.1 µM |  | Mixed | ~10 µM and 10 to 15 µM | rapid clearance | 3.37 | ~14.5 µM and 10 to 15 µM | ~67.3 µM and > 50 µM | about 3 fold |  |  |
| COc1cc(/C=C/C(O)=C/C(=O)/C=C/c2ccc(O)cc2)ccc1O [DMC, demethoxycurcumin] | 10 µM | 3.85 µM | < 25 % of the control | 3.27 ± 0.38 µM | Mixed | 2 to 4 h | 2.18 µM | < 20 % of the control | 2.15 ± 0.27 µM | 1 fold | Mixed |  |  |  |  |  |  |  |  |
| COc1cc(CCC(O)CC(O)CCc2ccc(O)c(OC)c2)ccc1O (stereo not shown) [OHC, octahydrocurcumin] |  |  | ≥ 50 % of the control |  |  |  |  |  |  |  |  |  |  |  |  |  |  |  |  |
| CC(=O)[C@H]1CC[C@H]2[C@@H]3CC=C4C[C@@H](O)CC[C@]4(C)[C@H]3CC[C@]12C [P5, pregnenolone] |  |  |  |  |  |  |  |  |  |  |  |  |  |  |  |  |  | 3.08 ± 0.81 µM | 0.32 ± 0.1 µM |
| COc1cc(CCC(=O)CC(=O)CCc2ccc(O)c(OC)c2)ccc1O [THC, tetrahydrocurcumin] |  |  | ≥ 50 % of the control | 109 ± 19.2 µM |  |  |  | around 50 % of the control | 103 ± 11.6 µM |  |  |  |  | 3.691 |  |  |  |  |  |
